An excerpt weighted towards active compounds, which were near 2% of everything screened.
APJ agonist – activates the human apelin receptor APJ; P35414; CHO-K1 APJ PathHunter beta-arrestin, luminescence; 0% DMSO wells, 100% apelin; activation, % at 20 µM; 330,000 tested, 0.11% active; AID 2520;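 active means activation more than six SD over the plate average, tested at 20 µM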
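Material: CHO-K1 APJ beta-arrestin complementation cell line; Input: cell density 1000 per well; Incubation: compound stimulation 90 min at 25 °C, detection 60 min; Signal: luminescence from split beta-galactosidase complementation, Galacton Star/Emerald II substrate; Controls: DMSO-only wells as negative, 10 nM Apelin-13 as positive control.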
CCR6 antag – blocks CCL20-driven beta-arrestin recruitment at human CCR6; CHO-K1 CCR6 PathHunter beta-arrestin, luminescence, CCL20-stimulated; inhibition, % at 20 µM; 340,000 tested, 0.49% active; AID 493098;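 active means compounds whose inhibition of the agonist-driven luminescence signal at 20 µM reaches about 50%, limit read from the data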;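 further: cells stimulated with CCL20 at 14 nM final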
Target sequence (P51684 whole entry, looked up): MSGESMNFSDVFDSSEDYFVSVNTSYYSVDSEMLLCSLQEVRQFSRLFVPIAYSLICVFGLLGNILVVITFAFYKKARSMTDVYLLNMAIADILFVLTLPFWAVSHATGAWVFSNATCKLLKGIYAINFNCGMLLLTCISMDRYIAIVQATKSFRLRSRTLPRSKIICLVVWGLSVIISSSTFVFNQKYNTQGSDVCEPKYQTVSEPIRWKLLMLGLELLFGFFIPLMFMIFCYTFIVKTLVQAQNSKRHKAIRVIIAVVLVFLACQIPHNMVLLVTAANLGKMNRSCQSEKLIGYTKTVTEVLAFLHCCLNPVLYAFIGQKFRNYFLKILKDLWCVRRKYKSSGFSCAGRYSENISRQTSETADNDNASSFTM
APJ antag – blocks the human apelin receptor APJ | CHO-K1 APJ beta-arrestin complementation, luminescence | inhibition, % at 20 µM | 330,000 tested, 0.32% active;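 active means inhibition above about 40% at 20 µM, limit read from the data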;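 further: cells challenged with 10 nM apelin-13 agonist together with compound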
FXN GAA850 act – activators of GAA850 frataxin (FXN) promoter; activation, % at 6 µM; 360,000 tested, 0.56% active; HEK293 lucGAA850 FXN promoter luciferase reporter, 24 h; percent of 10 µM SAHA response;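 active means activation above the average of all compounds screened plus 3 SD, cutoff fixed separately per campaign, cut at about 7.5% in these data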
CXCR6 block – blocks human CXCR6 beta-arrestin recruitment. O00574. CHO-K1 PathHunter CXCR6 beta-arrestin, luminescence. inhibition, % at 20 µM. 360,000 tested, 0.36% active. AID 602244; in the data active means inhibition above about 34%, passing the limit was not always enough;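 further: antagonist mode with CXCL16 agonist at 10 nM final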
Target sequence (O00574 whole entry, looked up): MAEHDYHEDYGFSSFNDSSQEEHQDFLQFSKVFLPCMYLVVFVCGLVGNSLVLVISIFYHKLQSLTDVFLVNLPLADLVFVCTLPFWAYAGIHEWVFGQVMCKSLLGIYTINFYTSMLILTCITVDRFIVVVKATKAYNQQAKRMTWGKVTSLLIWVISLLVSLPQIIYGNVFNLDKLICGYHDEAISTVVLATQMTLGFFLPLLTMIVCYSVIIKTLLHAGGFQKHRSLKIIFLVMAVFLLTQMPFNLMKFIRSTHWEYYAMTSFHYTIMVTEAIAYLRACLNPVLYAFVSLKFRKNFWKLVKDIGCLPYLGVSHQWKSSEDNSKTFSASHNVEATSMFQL
EBI2 antag – blocks human EBI2 receptor beta-arrestin signaling; P32249; EBI2 beta-arrestin recruitment, luminescence, 7a,25-OHC stimulated; inhibition, % at 5 µM; 360,000 tested, 0.81% active; in the data active means inhibition above about 38%;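 further: enzyme fragment complementation signal reports receptor beta-arrestin coupling in cells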
Of the large screens only hits and unclear results are named; the others gave an inactive call; ! = a repeat was not active.

Cc1ccn2c(Nc3ccccc3C)c(-c3ccccn3)nc2c1	none
O=C(CN1CCN(S(=O)(=O)c2ccc(Br)cc2)CC1)Nc1ccc2c(c1)OCO2	CXCR6 block 61.7
CCOC(=O)N1CCC(NC(=O)CSCc2cnn(-c3ccccc3)c2-n2cccc2)CC1	FXN GAA850 act 8.3
CCOC(=O)CN(C(=O)CSc1nnc(COc2ccc(OC)cc2)n1C)c1ccccc1	EBI2 antag 52
O=C1C(F)=CC(COC(c2ccccc2)(c2ccccc2)c2ccccc2)OC1n1cc(F)c(=O)[nH]c1=O (centres undefined)	CCR6 antag 99, CXCR6 block 67 (no result: APJ agonist, APJ antag)
CC(C)C[C@H]1CN(CCCC[C@H]2CNC(=O)C(=O)N2CCc2ccc(O)cc2)C(=O)C(=O)N1CCC1CCCCC1	none (no result: APJ agonist, CCR6 antag, APJ antag, FXN GAA850 act)
CCC(C(=O)OCC(=O)Nc1cc(Cl)ccc1Cl)c1ccccc1 (centres undefined)	APJ antag 42
OC(CNCCc1ccc(C(F)(F)F)cc1)COC(c1ccccc1)c1ccccc1 (centres undefined)	CCR6 antag 60.0
O=C(CC1(O)C(=O)Nc2ccc(Br)cc21)c1ccccc1 (centres undefined)	none (no result: APJ agonist, CCR6 antag, APJ antag)
O=C1c2cccc3cccc(c23)C(=O)N1CC1CCN(CC(O)COc2ccc3ccccc3c2)CC1 (centres undefined)	EBI2 antag 56.7
Oc1ccc(CN2CCc3ccccc3C2)c2cccnc12	EBI2 antag 67.1
Cc1cc(NCCCn2ccnc2)n2ncc(-c3ccc(Cl)cc3)c2n1	EBI2 antag 45.4
CCN1C(=O)/C(=C2\SC(=S)N(c3c(C)n(C)n(-c4ccccc4)c3=O)C2=O)c2ccccc21	none
Cc1cc(C)c(C)c(N=Nc2nc3ccccc3n2C)c1C	none
Cn1cccc1C(NC(=O)c1ccccc1)C(Cl)(Cl)Cl (centres undefined)	none
COc1ccc(N2CC(C(=O)N/N=C/c3cc([N+](=O)[O-])ccc3O)CC2=O)cc1 (centres undefined)	CCR6 antag 56
O=C(O)c1cc(S(=O)(=O)N2CC3CC3C2C(=O)O)c(Cl)cc1Cl (centres undefined)	none
CSc1cccc(NC(=O)/C=C/c2ccccc2)c1	none
COc1cc([N+](=O)[O-])cc(/C=N/NC(=O)C(C)Nc2ccccc2C)c1O (centres undefined)	EBI2 antag 69
Brc1ccc(-c2cn3nc4c(nc3n2)CCCC4)cc1	none
Cc1[nH]c2ccccc2c1C(=O)C(=O)N1CCCc2ccccc21	none
CN(C)CCNC(=O)c1cccc(-c2cnc3c(NC=O)cc(/C=C/c4ccccc4)cn23)c1	none (no result: APJ agonist, CCR6 antag, APJ antag)
Fc1ccc(/C=N/Nc2ncnc3nc[nH]c23)cc1F	none
O=C(N/N=C/c1cc([N+](=O)[O-])cc([N+](=O)[O-])c1O)C(O)(c1ccccc1)c1ccccc1	CXCR6 block 39
O=C(NNC(=S)NC(=O)C12CC3CC(CC(C3)C1)C2)c1ccncc1	CCR6 antag 51
FC(F)(F)c1cccc(NC(=S)NNC(=S)Nc2ccc(Cl)cc2)c1	none (no result: CCR6 antag, FXN GAA850 act, CXCR6 block, EBI2 antag)
Cc1ccccc1-c1cccc([C@@H]2C[C@H]3[C@H](CON3C)CN2Cc2ccccc2)c1	none (no result: APJ agonist, APJ antag)
O=C(NCC1(c2ccccc2)CCOCC1)c1ccc(Br)o1	none
Cc1noc(C)c1NC(=O)Nc1cccc2c1O[C@H](CN(C)S(C)(=O)=O)[C@@H](C)CN([C@H](C)CO)C2=O	none
COC(=O)c1ccccc1NC(=O)c1cc2nc(C3CC3)cc(C(F)(F)F)n2n1	none
CCCCN1C(=O)/C(=C/C=C2\Oc3ccccc3N2CC)SC1=S	none (no result: APJ agonist, APJ antag)
CC(C)N1CCC1(C)C(=O)Nc1cc(-c2ccccc2)nn1C (centres undefined)	none (no result: APJ agonist, CCR6 antag, APJ antag)
O=C1CCc2cc(Br)ccc2O1	none (no result: APJ agonist, APJ antag)
Cc1ccc(NC(=S)NNc2ccc([N+](=O)[O-])cc2S(=O)(=O)Nc2ccccc2C(=O)O)cc1C	CCR6 antag 68.3 (no result: APJ agonist, APJ antag)
COC(=O)c1ccc(NC(=S)NC(=O)c2cc(-c3ccccc3)nc3ccccc23)cc1	CCR6 antag 52.5
COc1ccc(NC(=O)CN2C(=O)/C(=C3\SC(=S)N(CCC(=O)O)C3=O)c3ccccc32)cc1	CCR6 antag 55
COc1cc(-c2coc3c(C(=O)NC4CCCCC4)cccc23)ccc1O	none (no result: APJ agonist, CCR6 antag, APJ antag)
Cc1cc(Br)ccc1SCC(=O)N1CCN(S(=O)(=O)c2ccccc2)CC1	EBI2 antag 83
CCC(=O)c1ccc(N2CCN(C(=O)c3ccc(Br)cc3)CC2)c(F)c1	EBI2 antag 57
COc1ccc(CCN=C(N)C(C)c2ccccc2)cc1OC (centres undefined)	none
O=C(Nc1ccccc1N1CCOCC1)c1ccc(N2CCCC2=O)cc1	none
O=C(Nc1cc(S(=O)(=O)Nc2ccccc2Cl)ccc1O)c1sc2cc(Cl)ccc2c1Cl	CCR6 antag 75.5
O=[N+]([O-])c1ccc(NN=Cc2ccccc2O)nc1	none (no result: APJ agonist, CCR6 antag, APJ antag)
CC(=O)c1ccc(N=Nc2c(C)[nH]n(-c3ccccc3)c2=O)cc1	CXCR6 block 40
Cc1cnc(C)c(Nc2nc(C(N)Cc3ccc(Cl)cc3)cs2)n1 (centres undefined)	none (no result: APJ agonist, CCR6 antag, APJ antag)
Cc1ccc(N/C=C/C(=O)c2ccc(C)cc2)cc1	none
CCCCN(C(=O)NC(=O)Nc1nc2ccc(OC)cc2s1)S(C)(=O)=O	FXN GAA850 act 9.5
Cc1ccc(C)c(N=Nc2nc3ccccc3n2C)c1	CXCR6 block 28
Cc1ccn2c(Nc3ccccc3)c(-c3ccccn3)nc2c1	APJ antag 49.1
Cc1ccc(S(=O)(=O)N2CCN(C(=O)N(C)C)CC2)cc1C	none
CN(C)C(=O)c1cccc(-c2cnc3c(NC=O)cc(-c4ccccc4F)cn23)c1	none (no result: APJ agonist, CCR6 antag, APJ antag)
CCN1/C(=C/C=C/c2oc3ccc(-c4ccccc4)cc3[n+]2CC)Oc2ccc(-c3ccccc3)cc21	CCR6 antag 60
Cc1ccc(C)c(OCc2cc(C(=O)N3CC[C@@H]4CCCC[C@H]4C3)no2)c1	none
Cc1cccc(C)c1NC(=O)C(CCc1ccccc1)N1CCC(c2ccccc2)CC1 (centres undefined)	none (no result: APJ agonist, CCR6 antag, APJ antag, FXN GAA850 act, CXCR6 block)
CC(Oc1ccccc1)C(=O)N1CCC2(CC1)Oc1ccc(F)cc1C(=O)C21CC(c2ccccc2)=NO1 (centres undefined)	EBI2 antag 50
Cc1ccccc1NC(=S)Nc1cccc2cnccc12	APJ agonist 16
Oc1ccc(CN2CCN(c3ccccc3)CC2)c2cccnc12	EBI2 antag 60.0
CC(=O)c1cccc(NC(=S)NC(=O)c2cncc(Br)c2)c1	CCR6 antag 56
COc1ccc(C(=O)NNC(=S)NC(=O)c2cc(-c3ccccc3)nc3ccccc23)cc1	none
Cn1c(-c2nonc2N)nc2ccccc21	none
CCOC(=O)c1ccc(N2Cc3ccccc3C2=NC(=O)c2cccc([N+](=O)[O-])c2)cc1	FXN GAA850 act 7.8
CN(C)S(=O)(=O)c1ccc2c(c1)nc(CCC(=O)NCC(=O)Nc1ccc(F)c(F)c1F)n2C	none (no result: APJ agonist, CCR6 antag, APJ antag)
O=C(/C=C/c1ccc(Cl)cc1Cl)NCCSc1ccccc1	none

From PubChem
